Experimental data from publication PMC4410974 (Clinical cancer research : an official journal of the …, 2012).

Experiment: Sirolimus whole blood pharmacokinetics
Assay type: in vivo, human
Details: for AUC(0-inf) / Cmax / half-life / AUC / Tmax: human, whole blood, oral; for AUC: AUC [SD]; for Tmax: Tmax [SD]
In short: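 Advanced-cancer patients received oral sirolimus once weekly as 1 mg tablets. Week 1 was sirolimus alone. From week 2, ketoconazole was added: 200 mg bid on day 1, then 200 mg daily for 3 days. Whole blood was sampled predose and at 0.25, 0.5, 1, 2, 4, 8, 24 and 48 h in weeks 1–2, and predose in week 3. Analysis was noncompartmental. Cohort doses were re-estimated toward the target AUC assuming dose–AUC linearity.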

[1] = 30 mg, sirolimus alone study, 4 hours apart (total 60 mg), N=5, mean
[2] = 30 mg, sirolimus alone study, 24 hours apart (total 60 mg), N=3, mean
[3] = 45 mg, sirolimus alone study, 24 hours apart (total 90 mg), N=2, mean

Compound `CO[C@H]1C[C@@H]2CC[C@@H](C)[C@@](O)(O2)C(=O)C(=O)N2CCCC[C@H]2C(=O)O[C@H]([C@H](C)C[C@@H]2CC[C@@H](O)[C@H](OC)C2)CC(=O)[C@H](C)/C=C(\C)[C@@H](O)[C@@H](OC)C(=O)[C@H](C)C[C@H](C)/C=C/C=C/C=C/1C` [Sirolimus] has an AUC(0-inf) (1 mg, sirolimus 1 mg, with ketoconazole, n=6) of 935 ng·h/mL, an AUC(0-inf) (1 mg, sirolimus 1 mg, without ketoconazole, n=6) of 186 ng·h/mL and a Cmax (1 mg, Cmax, sirolimus 1 mg, with ketoconazole, n=6) of 25.4 ng/mL. The Cmax (1 mg, Cmax, sirolimus 1 mg, without ketoconazole, n=6) was 5.4 ng/mL, the half-life (1 mg, T1/2, sirolimus 1 mg, without ketoconazole, n=6) was 4920 min and the AUC(0-inf) (2 mg, sirolimus 2 mg, with ketoconazole, n=6) was 1350 ng·h/mL. It also gave an AUC(0-inf) (2 mg, sirolimus 2 mg, without ketoconazole, n=6) of 271 ng·h/mL, an AUC(0-inf) (3 mg, sirolimus 3 mg, with ketoconazole, n=6) of 2450 ng·h/mL and an AUC(0-inf) (3 mg, sirolimus 3 mg, without ketoconazole, n=6) of 400 ng·h/mL. It also gave a Cmax (3 mg, Cmax, sirolimus 3 mg, with ketoconazole, n=6) of 49.2 ng/mL, a half-life (3 mg, T1/2, sirolimus 3 mg, with ketoconazole, n=6) of 5040 min and a half-life (3 mg, T1/2, sirolimus 3 mg, without ketoconazole, n=6) of 2100 min. The AUC(0-inf) (4 mg, sirolimus 4 mg, with ketoconazole, n=6) was 2900 ng·h/mL, the AUC(0-inf) (4 mg, sirolimus 4 mg, without ketoconazole, n=6) was 456 ng·h/mL and the Cmax (4 mg, Cmax, sirolimus 4 mg, with ketoconazole, n=6) was 66.8 ng/mL. The Cmax (4 mg, Cmax, sirolimus 4 mg, without ketoconazole, n=6) was 21.3 ng/mL, the half-life (4 mg, T1/2, sirolimus 4 mg, without ketoconazole, n=6) was 2160 min and the AUC(0-inf) (5 mg, sirolimus 5 mg, with ketoconazole, n=6) was 3140 ng·h/mL. The AUC(0-inf) (5 mg, sirolimus 5 mg, without ketoconazole, n=6) was 676 ng·h/mL, the Cmax (5 mg, Cmax, sirolimus 5 mg, with ketoconazole, n=6) was 71.2 ng/mL and the Cmax (5 mg, Cmax, sirolimus 5 mg, without ketoconazole, n=6) was 25.8 ng/mL. It also gave a half-life (5 mg, T1/2, sirolimus 5 mg, with ketoconazole, n=6) of 3420 min, a half-life (5 mg, T1/2, sirolimus 5 mg, without ketoconazole, n=6) of 2100 min and an AUC(0-inf) (6 mg, sirolimus 6 mg, with ketoconazole, n=3) of 2620 ng·h/mL. It also gave an AUC(0-inf) (6 mg, sirolimus 6 mg, without ketoconazole, n=3) of 510 ng·h/mL, a Cmax (6 mg, Cmax, sirolimus 6 mg, with ketoconazole, n=3) of 74.6 ng/mL and a Cmax (6 mg, Cmax, sirolimus 6 mg, without ketoconazole, n=3) of 15 ng/mL. It also gave a half-life (6 mg, T1/2, sirolimus 6 mg, without ketoconazole, n=3) of 4680 min, an AUC(0-inf) (8 mg, sirolimus 8 mg, with ketoconazole, n=1) of 1620 ng·h/mL and an AUC(0-inf) (8 mg, sirolimus 8 mg, without ketoconazole, n=1) of 420 ng·h/mL. For the same compound, the Cmax (8 mg, Cmax, sirolimus 8 mg, with ketoconazole, n=1) was 85.2 ng/mL, the Cmax (8 mg, Cmax, sirolimus 8 mg, without ketoconazole, n=1) was 25.2 ng/mL and the half-life (8 mg, T1/2, sirolimus 8 mg, with ketoconazole, n=1) was 2040 min. It also gave a half-life (8 mg, T1/2, sirolimus 8 mg, without ketoconazole, n=1) of 1080 min, an AUC(0-inf) (16 mg, sirolimus 16 mg, with ketoconazole, n=2) of 5010 ng·h/mL and a Cmax (16 mg, Cmax, sirolimus 16 mg, with ketoconazole, n=2) of 123 ng/mL. The half-life (16 mg, T1/2, sirolimus 16 mg, with ketoconazole, n=2) was 1920 min, the AUC [1] was 2050 ng·h/mL and the AUC [2] was 3680 ng·h/mL. The Cmax (30 mg, Cmax [SD], sirolimus alone study, 4 hours apart (total 60 mg), N=5, mean) was 32.9 ng/mL, the Cmax (30 mg, Cmax [SD], sirolimus alone study, 24 hours apart (total 60 mg), N=3, mean) was 83.9 ng/mL and the Tmax [1] was 2.2 h. For the same compound, the Tmax [2] was 2.3 h, the AUC [3] was 3360 ng·h/mL and the Cmax (45 mg, Cmax [SD], sirolimus alone study, 24 hours apart (total 90 mg), N=2, mean) was 42.8 ng/mL. For the same compound, the Tmax [3] was 2.1 h, the CL/F (sirolimus 1 mg, with ketoconazole, n=6) was 1.2 L/h and the CL/F (sirolimus 1 mg, without ketoconazole, n=6) was 10.3 L/h. The CL/F (sirolimus 2 mg, with ketoconazole, n=6) was 1.8 L/h, the CL/F (sirolimus 2 mg, without ketoconazole, n=6) was 9.5 L/h and the CL/F (sirolimus 3 mg, with ketoconazole, n=6) was 1.6 L/h. It also gave a CL/F (sirolimus 3 mg, without ketoconazole, n=6) of 8.0 L/h, a CL/F (sirolimus 4 mg, with ketoconazole, n=6) of 2.1 L/h and a CL/F (sirolimus 4 mg, without ketoconazole, n=6) of 10.0 L/h. The CL/F (sirolimus 5 mg, with ketoconazole, n=6) was 2.8 L/h, the CL/F (sirolimus 5 mg, without ketoconazole, n=6) was 9.0 L/h and the CL/F (sirolimus 6 mg, with ketoconazole, n=3) was 2.6 L/h. For the same compound, the CL/F (sirolimus 6 mg, without ketoconazole, n=3) was 15.6 L/h, the CL/F (sirolimus 8 mg, with ketoconazole, n=1) was 4.9 L/h and the CL/F (sirolimus 8 mg, without ketoconazole, n=1) was 19.1 L/h. The CL/F (sirolimus 15 mg, with grapefruit juice, n=5) was 5.9 L/h, the CL/F (sirolimus 15 mg, without grapefruit juice, n=5) was 20.5 L/h and the CL/F (sirolimus 16 mg, with ketoconazole, n=2) was 3.2 L/h. It also gave a CL/F (sirolimus 16 mg, without ketoconazole, n=2) of 11.2 L/h, a CL/F (sirolimus 20 mg, with grapefruit juice, n=5) of 11.5 L/h and a CL/F (sirolimus 20 mg, without grapefruit juice, n=5) of 36.9 L/h. The CL/F (sirolimus 25 mg, with grapefruit juice, n=4) was 9.2 L/h, the CL/F (sirolimus 25 mg, without grapefruit juice, n=4) was 32.6 L/h and the CL/F (sirolimus 30 mg, with grapefruit juice, n=5) was 12.6 L/h. The CL/F (sirolimus 30 mg, without grapefruit juice, n=5) was 18.7 L/h, the CL/F (sirolimus 35 mg, with grapefruit juice, n=8) was 12.8 L/h and the CL/F (sirolimus 35 mg, without grapefruit juice, n=8) was 29.4 L/h. For the same compound, the “CL/F [SD]” value (sirolimus alone study, 30 mg, 4 hours apart (total 60 mg), N=5, mean) was 19.786 [15.2] l/h, the “CL/F [SD]” value (sirolimus alone study, 30 mg, 24 hours apart (total 60 mg), N=3, mean) was 17.087 [2.90] l/h and the “CL/F [SD]” value (sirolimus alone study, 45 mg, 24 hours apart (total 90 mg), N=2, mean) was 26.842 [1.1] l/h. The “CL/F [SD]” value (sirolimus alone study, dose cohort 10 mg, N=6, mean) was 16.922 [6.08] l/h, the “CL/F [SD]” value (sirolimus alone study, dose cohort 20 mg, N=7, mean) was 18.736 [11.0] l/h and the “CL/F [SD]” value (sirolimus alone study, dose cohort 30 mg, N=6, mean) was 16.148 [10.4] l/h. The “CL/F [SD]” value (sirolimus alone study, dose cohort 60 mg, N=8, mean) was 19.588 [13.6] l/h, the “Sirolimus dose at which target AUC of 3810 ng-hr/ml was achieved/observed” value (sirolimus plus grapefruit juice study) was 25 mg and the “Sirolimus dose at which target AUC of 3810 ng-hr/ml was achieved” value (sirolimus plus ketoconazole study) was 16 mg.
